ChEMBL document CHEMBL2176883, “Aminopiperidine sulfonamide Cav2.2 channel inhibitors for the treatment of chronic pain” (J Med Chem, 2012)

Columns and labels:
Mus musculus [1] = experiment: Antinociceptive activity in Cav2.2 expressing wild type mouse assessed as reversal of complete Freund's adjuvant-induced pain at 30 mg/kg, po after 2 hrs; type: functional
Liver microsomes = experiment: Drug metabolism in human liver microsomes assessed as assessed as 3-trifluoromethylbenzenesulfonamide level level; type: ADME, Microsome
[2] = Tmax in rat at 3 mg/kg; type: ADME, organism-based; parameters: dose 3 mg/kg; conditions: in vivo
Summary of the method: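 Rat pharmacokinetics: 3 mg/kg po arm alongside 1 mg/kg iv; tmax from oral arm, half-life from iv dosing.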

[3] = Plasma clearance in rat at 3 mg/kg, po and 1 mg/kg, iv; type: ADME, organism-based
Summary of the method: (§1)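 Rat pharmacokinetics from iv and po arms: 0.6 mg/kg iv with 1.8 mg/kg po, or 1 mg/kg iv with 3 mg/kg po. AUC was normalized to po dose (μM·h·kg/mg). Clearance (mL/min/kg) and half-life come from the iv arm, and F% is oral bioavailability.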

[4] = Oral bioavailability in rat at 3 mg/kg; type: ADME, organism-based; conditions: in vivo; summary of the method: as §1
Rattus norvegicus [5] = experiment: Antinociceptive activity in rat assessed as reversal of complete Freund's adjuvant-induced pain at 10 mg/kg, po after 3 hrs; type: functional
Summary of the method: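 Rats had complete Freund's adjuvant-induced inflammatory pain and got oral dosing. Allodynia was read at 1 and 3 h postdose. Percent reversal per rat = (postdose − predose)/(preinjury − predose). Groups had at least six animals, reported as mean + SEM.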

[6] = target: T1, Voltage-dependent N-type calcium channel subunit alpha-1B (Homo sapiens, UniProt Q00975); experiment: Inhibition of human Cav2.2 expressed CBK cells assessed as inhibition of channel current at <1 uM at holding membrane potential -40 mV by conventional patch clamp electrophysiology assay
Summary of the method: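 Cav2.2 current block was measured at a depolarized (−40 mV) or hyperpolarized (−90 mV) potential. At −40 mV, n = 2, 3, 4 and 1 at 0.3, 1, 3 and 10 μM. At −90 mV, n = 4 and 6 at 3 and 10 μM. Values are mean ± SEM.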
Target sequence in this assay (Q00975 whole entry, looked up): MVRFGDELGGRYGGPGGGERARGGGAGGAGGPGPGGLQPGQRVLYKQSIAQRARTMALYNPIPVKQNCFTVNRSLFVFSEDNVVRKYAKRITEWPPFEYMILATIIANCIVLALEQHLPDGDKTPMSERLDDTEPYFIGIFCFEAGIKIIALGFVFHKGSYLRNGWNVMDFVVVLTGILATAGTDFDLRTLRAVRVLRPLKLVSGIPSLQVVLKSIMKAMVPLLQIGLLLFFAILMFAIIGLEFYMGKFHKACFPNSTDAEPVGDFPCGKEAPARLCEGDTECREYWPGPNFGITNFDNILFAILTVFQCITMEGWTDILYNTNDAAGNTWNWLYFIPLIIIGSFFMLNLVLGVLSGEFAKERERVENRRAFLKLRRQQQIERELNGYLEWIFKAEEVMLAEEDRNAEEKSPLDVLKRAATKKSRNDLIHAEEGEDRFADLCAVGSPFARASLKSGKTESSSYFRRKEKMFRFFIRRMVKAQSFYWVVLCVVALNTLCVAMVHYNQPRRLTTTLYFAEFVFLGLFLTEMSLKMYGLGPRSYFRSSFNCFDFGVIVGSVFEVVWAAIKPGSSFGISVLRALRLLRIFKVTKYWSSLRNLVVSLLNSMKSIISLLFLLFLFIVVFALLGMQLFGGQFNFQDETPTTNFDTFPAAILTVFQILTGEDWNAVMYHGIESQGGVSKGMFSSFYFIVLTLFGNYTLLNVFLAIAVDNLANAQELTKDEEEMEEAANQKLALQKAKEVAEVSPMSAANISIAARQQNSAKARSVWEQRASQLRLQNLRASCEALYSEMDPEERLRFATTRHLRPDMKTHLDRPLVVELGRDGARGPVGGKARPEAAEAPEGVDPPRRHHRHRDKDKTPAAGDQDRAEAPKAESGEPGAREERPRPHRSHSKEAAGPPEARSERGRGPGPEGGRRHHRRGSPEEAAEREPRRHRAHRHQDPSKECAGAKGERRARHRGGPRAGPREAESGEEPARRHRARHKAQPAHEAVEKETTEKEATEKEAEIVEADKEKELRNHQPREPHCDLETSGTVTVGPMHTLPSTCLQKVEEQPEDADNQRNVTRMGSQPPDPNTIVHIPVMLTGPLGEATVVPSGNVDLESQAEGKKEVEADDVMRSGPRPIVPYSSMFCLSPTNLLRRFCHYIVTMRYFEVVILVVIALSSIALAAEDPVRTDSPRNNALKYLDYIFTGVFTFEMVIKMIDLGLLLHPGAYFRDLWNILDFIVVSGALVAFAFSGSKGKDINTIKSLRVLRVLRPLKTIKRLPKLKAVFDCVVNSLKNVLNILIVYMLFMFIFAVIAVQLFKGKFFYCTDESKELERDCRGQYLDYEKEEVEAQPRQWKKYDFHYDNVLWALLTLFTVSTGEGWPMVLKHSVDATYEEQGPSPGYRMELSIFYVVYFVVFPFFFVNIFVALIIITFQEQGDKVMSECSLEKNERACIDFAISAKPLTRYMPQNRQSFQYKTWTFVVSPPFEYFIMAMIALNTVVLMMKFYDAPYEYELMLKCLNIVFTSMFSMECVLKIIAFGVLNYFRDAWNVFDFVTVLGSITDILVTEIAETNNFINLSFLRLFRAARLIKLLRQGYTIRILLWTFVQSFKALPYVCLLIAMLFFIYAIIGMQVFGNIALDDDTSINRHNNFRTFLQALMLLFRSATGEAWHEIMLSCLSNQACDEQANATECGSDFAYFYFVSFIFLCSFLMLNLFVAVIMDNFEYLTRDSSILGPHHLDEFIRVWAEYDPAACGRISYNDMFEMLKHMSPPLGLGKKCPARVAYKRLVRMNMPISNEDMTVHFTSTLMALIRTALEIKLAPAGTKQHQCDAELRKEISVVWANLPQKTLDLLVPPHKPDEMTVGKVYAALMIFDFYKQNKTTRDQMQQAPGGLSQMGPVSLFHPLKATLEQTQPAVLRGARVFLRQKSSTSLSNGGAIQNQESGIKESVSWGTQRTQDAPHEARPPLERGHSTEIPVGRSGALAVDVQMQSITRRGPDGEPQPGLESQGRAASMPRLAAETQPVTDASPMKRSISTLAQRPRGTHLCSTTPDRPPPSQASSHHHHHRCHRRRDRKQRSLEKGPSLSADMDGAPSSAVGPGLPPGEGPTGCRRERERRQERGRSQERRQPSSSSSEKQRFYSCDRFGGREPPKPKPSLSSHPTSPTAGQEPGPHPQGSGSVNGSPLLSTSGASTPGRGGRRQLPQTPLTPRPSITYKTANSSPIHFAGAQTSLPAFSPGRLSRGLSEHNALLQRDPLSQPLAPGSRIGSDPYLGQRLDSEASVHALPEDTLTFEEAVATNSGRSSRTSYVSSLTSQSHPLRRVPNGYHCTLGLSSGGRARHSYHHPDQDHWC

Rattus norvegicus [7] = experiment: Analgesic activity in po dosed rat SNL neuropathic pain model assessed as reversal of mechanical allodynia after 1 to 24 hrs; type: functional, organism-based
[8] = Plasma concentration in rat SNL neuropathic pain model at 10 mg/kg, po after 3 hrs; type: ADME, organism-based; parameters: dose 10 mg/kg, route oral
Summary of the method: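 Rats with spinal nerve ligation; separate SNL-treated rats given single oral 10 mg/kg dose; plasma exposure measured 3 h postdose.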

Mus musculus [9] = experiment: Antinociceptive activity in Cav2.2 deficient mouse assessed as reversal of complete Freund's adjuvant-induced pain at 30 mg/kg, po after 2 hrs; type: functional
Canis familiaris [10] = experiment: Cardiotoxicity in vagotomized dog assessed as PR interval at 1 to 10 mg/kg, iv up to 90 mins; type: toxicity, organism-based, Canis lupus familiaris; parameters: dose 1-10 mg/kg, route intravenous; conditions: in vivo, 1.5 h
Summary of the method: (§2)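 Anesthetized, vagotomized dogs received an intravenous infusion in sequential rising cumulative doses of 1, 3 and 10 mg/kg. MAP, HR, QRS, PR and QTc were monitored, with plasma exposure sampled at the indicated time points (n = 3).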

[11] = Plasma concentration in rat complete Freund's adjuvant-induced pain model at 10 mg/kg, po after 3 hrs; type: ADME, organism-based; parameters: dose 10 mg/kg, route oral
Summary of the method: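 Separate CFA-treated rats given single oral 10 mg/kg dose; plasma exposure measured 3 h after dosing.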

Canis familiaris [12] = experiment: Cardiotoxicity in vagotomized dog assessed as mean arterial pressure at 1 to 10 mg/kg, iv up to 90 mins; type: toxicity, organism-based, Canis lupus familiaris, Artery; parameters: dose 1-10 mg/kg, route intravenous; conditions: in vivo, 1.5 h; summary of the method: as §2
Cytochrome P450 3A4 = Cytochrome P450 3A4 (Homo sapiens, UniProt P08684); experiment: Inhibition of CYP3A4; type: ADME
Cytochrome P450 3A4, sequence (P08684 whole entry): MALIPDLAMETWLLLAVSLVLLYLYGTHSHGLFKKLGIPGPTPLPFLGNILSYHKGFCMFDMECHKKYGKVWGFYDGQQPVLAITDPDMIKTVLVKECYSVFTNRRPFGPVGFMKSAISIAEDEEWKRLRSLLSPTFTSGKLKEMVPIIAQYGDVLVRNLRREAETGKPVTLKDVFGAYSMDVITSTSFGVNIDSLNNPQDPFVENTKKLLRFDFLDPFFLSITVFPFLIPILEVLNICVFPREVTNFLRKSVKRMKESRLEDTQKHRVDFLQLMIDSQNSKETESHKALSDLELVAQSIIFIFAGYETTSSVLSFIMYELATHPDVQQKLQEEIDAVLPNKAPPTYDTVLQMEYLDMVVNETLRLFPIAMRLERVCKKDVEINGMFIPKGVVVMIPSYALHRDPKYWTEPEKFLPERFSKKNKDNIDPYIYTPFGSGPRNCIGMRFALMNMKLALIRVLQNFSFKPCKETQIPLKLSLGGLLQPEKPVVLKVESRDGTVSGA

[13] = Metabolic stability in human liver microsomes assessed as compound remaining at 1 uM after 1 hr; type: ADME, Microsome; conditions: read-out: Stability
Summary of the method: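 Compound at 1 μM was incubated with human or rat liver microsomes (1 mg/mL) for 1 h, and the percentage of parent remaining was determined.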

PXR = target: T2, PXR (Homo sapiens, UniProt O75469); experiment: Activation of PXR at 10 uM relative to control; conditions: read-out: max activation
T2 sequence (O75469 whole entry): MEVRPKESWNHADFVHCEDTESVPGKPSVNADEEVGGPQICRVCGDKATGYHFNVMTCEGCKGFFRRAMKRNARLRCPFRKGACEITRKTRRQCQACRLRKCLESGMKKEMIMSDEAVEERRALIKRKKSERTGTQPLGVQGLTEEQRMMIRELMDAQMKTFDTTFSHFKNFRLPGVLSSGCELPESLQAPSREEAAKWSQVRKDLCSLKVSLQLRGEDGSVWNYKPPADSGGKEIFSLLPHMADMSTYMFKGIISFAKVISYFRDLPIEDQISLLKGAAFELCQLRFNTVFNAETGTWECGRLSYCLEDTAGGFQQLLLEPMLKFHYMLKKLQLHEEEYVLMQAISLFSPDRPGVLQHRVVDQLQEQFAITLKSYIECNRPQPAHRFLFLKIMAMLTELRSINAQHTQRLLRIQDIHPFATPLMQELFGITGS

Rattus norvegicus [14] = experiment: Antinociceptive activity in rat assessed as reversal of complete Freund's adjuvant-induced pain at 30 mg/kg, po after 1 hr; type: functional
Summary of the method: (§3)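 In the rat CFA inflammatory pain model, compound was given orally at 30 mg/kg and allodynia was read at 1 and 3 h postdose. Average % reversal = (postdose − predose)/(preinjury − predose) for each rat, n = 6. Plasma exposure at 3 h was measured in satellite rats (n = 2).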

[15] = Plasma concentration in rat complete Freund's adjuvant-induced pain model at 30 mg/kg, po after 3 hrs; type: ADME, organism-based; parameters: dose 30 mg/kg, route oral
Summary of the method: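 Satellite rats in CFA inflammatory pain study, 30 mg/kg po; plasma exposure (μM) at 3 h, n = 2, standard deviation.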

Cav1.2 = Cav1.2 (Homo sapiens, UniProt Q13936); experiment: Inhibition of Cav1.2 assessed as inhibition of calcium flux at 3 uM by cell based FLIPR assay
Cav1.2, sequence (Q13936 whole entry): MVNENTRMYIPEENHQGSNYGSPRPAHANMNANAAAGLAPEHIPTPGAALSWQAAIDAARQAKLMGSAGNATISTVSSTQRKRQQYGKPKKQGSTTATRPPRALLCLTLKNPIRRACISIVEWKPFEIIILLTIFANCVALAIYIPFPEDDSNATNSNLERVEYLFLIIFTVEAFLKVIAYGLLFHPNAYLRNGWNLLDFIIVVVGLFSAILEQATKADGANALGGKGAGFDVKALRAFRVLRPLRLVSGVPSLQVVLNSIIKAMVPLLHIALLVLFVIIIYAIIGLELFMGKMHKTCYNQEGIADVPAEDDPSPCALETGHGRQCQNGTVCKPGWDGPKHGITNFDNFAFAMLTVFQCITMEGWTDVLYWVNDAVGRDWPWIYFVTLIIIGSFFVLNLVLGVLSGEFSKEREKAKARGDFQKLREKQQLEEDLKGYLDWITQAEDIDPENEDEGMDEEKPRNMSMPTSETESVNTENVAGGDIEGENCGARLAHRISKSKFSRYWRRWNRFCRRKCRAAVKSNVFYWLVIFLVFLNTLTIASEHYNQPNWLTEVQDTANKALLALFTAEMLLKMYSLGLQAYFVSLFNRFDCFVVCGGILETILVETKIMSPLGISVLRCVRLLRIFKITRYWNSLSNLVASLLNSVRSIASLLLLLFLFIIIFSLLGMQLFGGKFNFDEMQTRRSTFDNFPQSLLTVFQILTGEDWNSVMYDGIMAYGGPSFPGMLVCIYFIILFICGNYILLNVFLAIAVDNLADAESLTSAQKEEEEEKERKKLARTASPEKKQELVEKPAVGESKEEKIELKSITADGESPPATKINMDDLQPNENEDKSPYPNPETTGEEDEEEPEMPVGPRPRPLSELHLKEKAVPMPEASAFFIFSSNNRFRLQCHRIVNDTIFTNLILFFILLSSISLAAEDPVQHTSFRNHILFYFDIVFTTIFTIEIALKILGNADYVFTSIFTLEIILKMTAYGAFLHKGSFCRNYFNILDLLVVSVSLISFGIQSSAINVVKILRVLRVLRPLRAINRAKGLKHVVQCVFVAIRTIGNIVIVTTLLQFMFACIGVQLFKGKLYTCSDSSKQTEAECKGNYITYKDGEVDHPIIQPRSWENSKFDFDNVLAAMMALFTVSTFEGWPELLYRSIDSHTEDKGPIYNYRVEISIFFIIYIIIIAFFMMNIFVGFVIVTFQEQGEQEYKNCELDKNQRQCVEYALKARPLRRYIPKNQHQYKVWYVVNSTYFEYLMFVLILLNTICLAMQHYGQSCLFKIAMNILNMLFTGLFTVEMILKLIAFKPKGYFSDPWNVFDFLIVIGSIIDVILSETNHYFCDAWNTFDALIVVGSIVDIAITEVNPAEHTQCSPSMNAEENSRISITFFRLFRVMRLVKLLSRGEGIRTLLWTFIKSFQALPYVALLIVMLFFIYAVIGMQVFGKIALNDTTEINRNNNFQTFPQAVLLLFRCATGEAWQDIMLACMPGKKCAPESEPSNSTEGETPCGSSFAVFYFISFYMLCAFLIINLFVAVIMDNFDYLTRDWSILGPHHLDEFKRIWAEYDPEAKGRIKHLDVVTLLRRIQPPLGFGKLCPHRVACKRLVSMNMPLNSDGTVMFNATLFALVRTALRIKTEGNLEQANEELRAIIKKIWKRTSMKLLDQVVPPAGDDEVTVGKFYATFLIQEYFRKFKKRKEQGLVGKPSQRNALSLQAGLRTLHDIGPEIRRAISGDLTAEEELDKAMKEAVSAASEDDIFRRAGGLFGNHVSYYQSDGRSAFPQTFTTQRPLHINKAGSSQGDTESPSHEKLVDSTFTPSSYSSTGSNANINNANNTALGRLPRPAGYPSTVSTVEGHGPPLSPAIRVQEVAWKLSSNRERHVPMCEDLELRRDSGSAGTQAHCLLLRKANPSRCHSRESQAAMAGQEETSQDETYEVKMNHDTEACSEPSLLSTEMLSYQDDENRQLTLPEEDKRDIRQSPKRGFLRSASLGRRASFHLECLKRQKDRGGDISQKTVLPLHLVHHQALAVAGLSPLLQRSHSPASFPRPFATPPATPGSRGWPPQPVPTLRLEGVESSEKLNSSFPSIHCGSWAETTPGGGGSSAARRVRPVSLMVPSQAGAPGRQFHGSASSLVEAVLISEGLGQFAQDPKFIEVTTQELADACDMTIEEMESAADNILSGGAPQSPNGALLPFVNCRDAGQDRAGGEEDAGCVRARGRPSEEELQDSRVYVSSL
Summary of the method: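 Cav1.2 counterscreen using a related calcium-influx FLIPR assay, run as % inhibition at single concentrations or as a titration.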

[16] = target: T1, Voltage-dependent N-type calcium channel subunit alpha-1B; experiment: Inhibition of Cav2.2 expressed HEK293 cells assessed as inhibition of calcium flux by FLIPR assay in presence of 30 mM of potassium; type: cell-based
Summary of the method: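 Calcium influx was read with a calcium-sensitive dye on FLIPR Tetra in CBK cells expressing α1B-1, α2-δ and β3a with Kir2.3. Cells were preincubated with compound in 30 mM K+, then channels were opened by 1:1 addition of 140 mM K+ solution. Compounds were screened at 1 μM, then titrated over 10 points (0.001–30 μM) in quadruplicate, mean ± SD. Values are averages of n ≥ 3.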
Target sequence in this assay (Q00975 whole entry): as the sequence (Q00975 whole entry, looked up) above

Rattus norvegicus [17] = experiment: Antinociceptive activity in rat assessed as reversal of complete Freund's adjuvant-induced pain at 30 mg/kg, po after 3 hrs; type: functional; summary of the method: as §3
Rattus norvegicus [18] = experiment: Analgesic activity in rat SNL neuropathic pain model assessed as reversal of mechanical allodynia at 10 mg/kg, po after 1 hr; type: functional

Drug metabolism (Liver microsomes): Active
Tmax [2]: 1.7 h
clearance [3]: 35 mL/min/kg
bioavailability [4]: 99%
inhibition [6]: > 50%
concentration at 3 h [8]: 1260 nM
concentration at 3 h [11]: 1660 nM
IC50 (Cytochrome P450 3A4): 5100 nM
remaining at 1 h, 1 µM [13]: 30%
Emax at 10 µM (PXR): 124%
concentration at 3 h [15]: 1600 nM
IC50 [16]: 560 nM
Compound: CS(=O)(=O)c1ccc(F)cc1C(=O)N1CCC(N(C2CC2)S(=O)(=O)c2cccc(C(F)(F)F)c2)CC1
Activity (Mus musculus [1]): 35%
Activity (Rattus norvegicus [5]): 49%
Activity (Rattus norvegicus [7]): Dose-dependent effect
Activity (Mus musculus [9]): 4%
Activity (Canis familiaris [10]): Non-toxic
Activity (Canis familiaris [12]): Non-toxic
Activity (Rattus norvegicus [14]): 66%
inhibition at 3 µM (Cav1.2): 34%
Activity (Rattus norvegicus [17]): 57%
Activity (Rattus norvegicus [18]): 45%
